# Reference: ChEMBL document CHEMBL5058577, “EUbOPEN Chemogenomics Library 2 (Multiplex)” (2022)
# System: Fibroblast
# Test: Multiplex assay against human fibroblast
# Type: toxicity, cell-based
# Summary of the method: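 Values for tubulin, mitochondrial-mass and membrane-permeability phenotypes are per cents of cells with healthy nuclei. These cells were identified by CellPathfinder machine-learning gating of live cells that had been stained at seeding with Hoechst33342, BioTracker Green Microtubule Cytoskeleton Dye, MitoTracker Red and Annexin V Alexa Fluor 680 and imaged on a CQ1 microscope at 37°C and 5% CO2 after compound addition. The gating first set Hoechst high-intensity objects apart from normal cells, then split normal cells into healthy, pyknosed or fragmented nuclei, and pyknosed cells into mitotic or apoptotic.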
# [1] = 12 h, 1 µM, compound concentration 1 uM, replicate 1
# [2] = 12 h, 1 µM, compound concentration 1 uM, replicate 2
# [3] = 12 h, 10 µM, compound concentration 10 uM, replicate 1
# [4] = 12 h, 10 µM, compound concentration 10 uM, replicate 2
# [5] = 24 h, 1 µM, compound concentration 1 uM, replicate 1
# [6] = 24 h, 1 µM, compound concentration 1 uM, replicate 2
# [7] = 24 h, 10 µM, compound concentration 10 uM, replicate 1
# [8] = 24 h, 10 µM, compound concentration 10 uM, replicate 2
# [9] = 48 h, 1 µM, compound concentration 1 uM, replicate 1
# [10] = 48 h, 1 µM, compound concentration 1 uM, replicate 2
# [11] = 48 h, 10 µM, compound concentration 10 uM, replicate 1
# [12] = 48 h, 10 µM, compound concentration 10 uM, replicate 2
structure (smiles),measurement,setting,value
CC(=O)NCCc1c(Cc2ccccc2)[nH]c2ccccc12 [LUZINDOLE],Population Apoptotic (%),[1],41%
same,Population Fragmented Nuclei (%),[1],15%
same,Population Healthy Nuclei (%),[1],65%
same,Population Hoechst High Intensity Objects (%),[1],1%
same,Population Membrane Permeable-Phenotype (%),[1],2%
same,Population Mitochondria Different-Phenotype (%),[1],7%
same,Population Mitotic Cells (%),[1],58%
same,Population Normal (%),[1],98%
same,Population Pyknosed Nuclei (%),[1],18%
same,Population Tubulin-Different-Phenotype (%),[1],30%
same,Total Cell Count,[1],129
same,Population Apoptotic (%),[2],40%
same,Population Fragmented Nuclei (%),[2],25%
same,Population Healthy Nuclei (%),[2],39%
same,Population Hoechst High Intensity Objects (%),[2],4%
same,Population Membrane Permeable-Phenotype (%),[2],9%
same,Population Mitochondria Different-Phenotype (%),[2],11%
same,Population Mitotic Cells (%),[2],59%
same,Population Normal (%),[2],95%
same,Population Pyknosed Nuclei (%),[2],34%
same,Population Tubulin-Different-Phenotype (%),[2],50%
same,Total Cell Count,[2],134
same,Population Apoptotic (%),[3],19%
same,Population Fragmented Nuclei (%),[3],15%
same,Population Healthy Nuclei (%),[3],69%
same,Population Hoechst High Intensity Objects (%),[3],2%
same,Population Membrane Permeable-Phenotype (%),[3],2%
same,Population Mitochondria Different-Phenotype (%),[3],7%
same,Population Mitotic Cells (%),[3],80%
same,Population Normal (%),[3],97%
same,Population Pyknosed Nuclei (%),[3],15%
same,Population Tubulin-Different-Phenotype (%),[3],42%
same,Total Cell Count,[3],140
same,Population Apoptotic (%),[4],21%
same,Population Fragmented Nuclei (%),[4],26%
same,Population Healthy Nuclei (%),[4],59%
same,Population Membrane Permeable-Phenotype (%),[4],13%
same,Population Mitochondria Different-Phenotype (%),[4],4%
same,Population Mitotic Cells (%),[4],78%
same,Population Pyknosed Nuclei (%),[4],13%
same,Population Tubulin-Different-Phenotype (%),[4],32%
same,Total Cell Count,[4],105
same,Population Apoptotic (%),[5],54%
same,Population Fragmented Nuclei (%),[5],21%
same,Population Healthy Nuclei (%),[5],61%
same,Population Hoechst High Intensity Objects (%),[5],0%
same,Population Membrane Permeable-Phenotype (%),[5],0%
same,Population Mitochondria Different-Phenotype (%),[5],3%
same,Population Mitotic Cells (%),[5],45%
same,Population Normal (%),[5],99%
same,Population Pyknosed Nuclei (%),[5],16%
same,Population Tubulin-Different-Phenotype (%),[5],13%
same,Total Cell Count,[5],134
same,Population Apoptotic (%),[6],45%
same,Population Fragmented Nuclei (%),[6],25%
same,Population Healthy Nuclei (%),[6],47%
same,Population Hoechst High Intensity Objects (%),[6],5%
same,Population Membrane Permeable-Phenotype (%),[6],8%
same,Population Mitochondria Different-Phenotype (%),[6],8%
same,Population Mitotic Cells (%),[6],54%
same,Population Normal (%),[6],94%
same,Population Pyknosed Nuclei (%),[6],26%
same,Population Tubulin-Different-Phenotype (%),[6],50%
same,Total Cell Count,[6],137
same,Population Apoptotic (%),[7],47%
same,Population Fragmented Nuclei (%),[7],15%
same,Population Healthy Nuclei (%),[7],67%
same,Population Hoechst High Intensity Objects (%),[7],2%
same,Population Membrane Permeable-Phenotype (%),[7],1%
same,Population Mitochondria Different-Phenotype (%),[7],5%
same,Population Mitotic Cells (%),[7],52%
same,Population Normal (%),[7],97%
same,Population Pyknosed Nuclei (%),[7],17%
same,Population Tubulin-Different-Phenotype (%),[7],29%
same,Total Cell Count,[7],138
same,Population Apoptotic (%),[8],23%
same,Population Fragmented Nuclei (%),[8],27%
same,Population Healthy Nuclei (%),[8],59%
same,Population Hoechst High Intensity Objects (%),[8],3%
same,Population Membrane Permeable-Phenotype (%),[8],5%
same,Population Mitochondria Different-Phenotype (%),[8],3%
same,Population Mitotic Cells (%),[8],76%
same,Population Normal (%),[8],96%
same,Population Pyknosed Nuclei (%),[8],12%
same,Population Tubulin-Different-Phenotype (%),[8],33%
same,Total Cell Count,[8],105
same,Population Apoptotic (%),[9],75%
same,Population Fragmented Nuclei (%),[9],15%
same,Population Healthy Nuclei (%),[9],72%
same,Population Hoechst High Intensity Objects (%),[9],5%
same,Population Membrane Permeable-Phenotype (%),[9],2%
same,Population Mitochondria Different-Phenotype (%),[9],3%
same,Population Mitotic Cells (%),[9],25%
same,Population Normal (%),[9],94%
same,Population Pyknosed Nuclei (%),[9],12%
same,Population Tubulin-Different-Phenotype (%),[9],24%
same,Total Cell Count,[9],134
same,Population Apoptotic (%),[10],39%
same,Population Fragmented Nuclei (%),[10],27%
same,Population Healthy Nuclei (%),[10],55%
same,Population Hoechst High Intensity Objects (%),[10],8%
same,Population Membrane Permeable-Phenotype (%),[10],9%
same,Population Mitochondria Different-Phenotype (%),[10],5%
same,Population Mitotic Cells (%),[10],60%
same,Population Normal (%),[10],91%
same,Population Pyknosed Nuclei (%),[10],16%
same,Population Tubulin-Different-Phenotype (%),[10],46%
same,Total Cell Count,[10],149
same,Population Apoptotic (%),[11],80%
same,Population Fragmented Nuclei (%),[11],19%
same,Population Healthy Nuclei (%),[11],70%
same,Population Hoechst High Intensity Objects (%),[11],3%
same,Population Membrane Permeable-Phenotype (%),[11],0%
same,Population Mitochondria Different-Phenotype (%),[11],3%
same,Population Mitotic Cells (%),[11],20%
same,Population Normal (%),[11],96%
same,Population Pyknosed Nuclei (%),[11],10%
same,Population Tubulin-Different-Phenotype (%),[11],34%
same,Total Cell Count,[11],147
same,Population Apoptotic (%),[12],54%
same,Population Fragmented Nuclei (%),[12],34%
same,Population Healthy Nuclei (%),[12],54%
same,Population Hoechst High Intensity Objects (%),[12],4%
same,Population Membrane Permeable-Phenotype (%),[12],3%
same,Population Mitotic Cells (%),[12],45%
same,Population Normal (%),[12],95%
same,Population Tubulin-Different-Phenotype (%),[12],50%
same,Total Cell Count,[12],111
